In general, Cmax refers to the maximum level reached in the sampled fluid or tissue. Broadly, the CL/F is clearance divided by bioavailability, as obtained after extravascular dosing. As usually defined, the half-life is how long it takes for the measured level to halve. As usually defined, the AUC(0-inf) is the area under the concentration-time curve extrapolated to infinity. A word on the AUC(0-t): it is the area under the concentration-time curve up to a stated or last time point.

A short description of series [1]: Plasma pharmacokinetics of the CYP probe substrates and metabolites. The settings on record: for t1/2 / half-life: harmonic mean ± pseudo-SD; for AUC(0-inf): AUCinf; for AUC(0-t): AUCt. The format is in vivo, human.
The next series relates to CYP2C19. It counts as in vivo, human. The conditions noted are these: probe with upadacitinib 30 mg once daily relative to probe alone, all subjects.
A further series addresses T1, CYP1A2 (Homo sapiens, UniProt P05177).
T1 sequence (P05177 1-516): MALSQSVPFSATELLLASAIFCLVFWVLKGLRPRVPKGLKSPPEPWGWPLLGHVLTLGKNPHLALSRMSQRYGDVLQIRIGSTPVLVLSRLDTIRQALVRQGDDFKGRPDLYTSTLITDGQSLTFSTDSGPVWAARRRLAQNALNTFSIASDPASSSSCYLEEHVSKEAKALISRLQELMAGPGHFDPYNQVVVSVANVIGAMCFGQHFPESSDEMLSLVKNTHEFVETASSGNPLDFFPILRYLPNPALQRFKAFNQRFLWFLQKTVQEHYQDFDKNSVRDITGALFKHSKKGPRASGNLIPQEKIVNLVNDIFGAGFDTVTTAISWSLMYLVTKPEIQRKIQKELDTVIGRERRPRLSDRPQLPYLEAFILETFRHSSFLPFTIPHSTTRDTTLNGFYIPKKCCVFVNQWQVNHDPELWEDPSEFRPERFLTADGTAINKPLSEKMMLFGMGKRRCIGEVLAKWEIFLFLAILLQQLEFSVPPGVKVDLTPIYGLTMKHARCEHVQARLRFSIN
The format is in vivo. The settings on record: probe with upadacitinib 30 mg once daily relative to probe alone, all subjects. An outline of the steps:
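Twenty subjects received single oral doses on two occasions: a caffeine 200 mg tablet with the other cocktail probes, after a 10-hour minimum fast and 4 hours before lunch. This was given first alone, then after a 5-day washout on day 12 of test compound 30 mg once daily (days 1‐15). Heparinised plasma was sampled predose through 24 h and at 36 h, with validated assay.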

The test system of the next series is CYP2D6. It counts as in vivo, human. The settings on record: probe with upadacitinib 30 mg once daily relative to probe alone, all subjects.
The test system of series [2] is CYP3A. It counts as in vivo, human.
The nature of series [3]: Safety assessments in the cocktail study. The format is in vivo, human.
For series [4] the following is noted: cited from earlier work.
Series [5] deals with CYP3A. The conditions noted are these: cited from earlier work.
The mark [6] stands for this setting: Period 1, CYP probes alone, median (range).
Where [7] appears, read: Period 1, CYP probes alone, n = 20, mean ± SD.
The mark [8] stands for this setting: Period 2, CYP probes + upadacitinib 30 mg once daily.
[9] abbreviates: Period 2, CYP probes + upadacitinib 30 mg once daily, median (range).
Where [10] appears, read: Period 2, CYP probes + upadacitinib 30 mg once daily, n = 20, mean ± SD.
[11] abbreviates: human, plasma, oral, t1/2, Period 2, CYP probes + upadacitinib 30 mg once daily.
[12] abbreviates: human, plasma, oral, Period 1, CYP probes alone, n = 20, mean ± SD.
Setting [13] is: human, plasma, oral, Period 2, CYP probes + upadacitinib 30 mg once daily, n = 20, mean ± SD.
The mark [14] stands for this setting: multiple doses of upadacitinib 30 mg once daily.
[15] abbreviates: probe with upadacitinib 30 mg once daily relative to probe alone, all subjects.

Regarding `COc1ccc2nc([S+]([O-])Cc3ncc(CO)c(OC)c3C)[nH]c2c1` (centres unmarked) [5‐Hydroxy omeprazole, 5‐hydroxy‐omeprazole], the t1/2 in series [1] (Period 1, CYP probes alone) is 1.36 ± 0.293 h; in series [1] (setting [8]) it was 1.37 ± 0.319 h. Moreover, the Tmax in series [1] (setting [6]) and in series [1] (setting [9]) was 3.0 (2.0‐6.0) h throughout. Moreover, the AUCinf in series [1] (setting [7]) is 1.29 ± 0.364 µg·h/mL; in series [1] (setting [10]), 1.18 ± 0.302 µg·h/mL. In addition, the figures for the AUCt in series [1] (setting [7]) and in series [1] (setting [10]) were 1.27 ± 0.359 µg·h/mL and 1.16 ± 0.292 µg·h/mL, respectively. For the same molecule, the Cmax in series [1] (Period 1, CYP probes alone, single oral dose, plasma, healthy subjects n = 20, mean ± SD) was determined as 0.435 ± 0.155 µg/mL; in series [1] (Period 2, CYP probes + upadacitinib 30 mg once daily, plasma, n = 20, mean ± SD) it was 0.389 ± 0.116 µg/mL. Also, the “AUCinf Central Value Ratio (90%CI)” value in the series with CYP2C19 is given as 0.92 (0.86‐0.99). In addition, the “AUCt Central Value Ratio (90%CI)” value in the series with CYP2C19 is 0.92 (0.85‐0.99).
`Cn1c(=O)c2c(ncn2C)n(C)c1=O` [Caffeine, caffeine]: the results for the CL/F in series [1] (setting [7]) and in series [1] (setting [10]) were 6.53 ± 2.99 L/h and 5.31 ± 2.26 L/h, respectively. Moreover, the Tmax in series [1] (setting [9]) is 2.0 (1.0‐4.0) h; in series [1] (human, plasma, oral), 2 h. Moreover, the half-life in series [1] (human, plasma, oral, t1/2, Period 1, CYP probes alone) was 4.52 ± 1.5 h; in series [1] (setting [11]), 5.28 ± 1.5 h. Besides, the Cmax in series [1] (human, plasma, po) was found to be 4.19 ± 0.826 µg/mL. At CYP1A2, the “AUCinf Central Value Ratio (90%CI)” value is given as 1.22 (1.15‐1.29). The “AUCt Central Value Ratio (90%CI)” value at CYP1A2 is listed as 1.21 (1.15‐1.28). In addition, the “Cmax Central Value Ratio (90%CI)” value on CYP1A2 was 1.13 (1.05‐1.22).
On to `COc1ccc2c(c1)[C@]13CCCC[C@@H]1[C@H](C2)N(C)CC3` [Dextromethorphan, dextromethorphan], for which the t1/2 in series [1] (Period 1, CYP probes alone) was found to be 6.82 ± 4.68 h; in series [1] (setting [8]), 7.26 ± 5.08 h. The CL/F in series [1] (setting [7]) is 4120 ± 5580 L/h; in series [1] (setting [10]), 3390 ± 4560 L/h. Moreover, the Tmax in series [1] (setting [9]) is 3.5 (2.0‐6.0) h; in series [1] (human, plasma, oral) it was 3.5 h. In addition, the results for the AUC(0-inf) in series [1] (setting [12]) and in series [1] (setting [13]) were 0.403 ± 0.706 µg·h/mL and 0.328 ± 0.552 µg·h/mL, respectively. Moreover, the AUC(0-t) in series [1] (setting [12]) was determined as 0.25 ± 0.397 µg·h/mL; in series [1] (setting [13]), 0.225 ± 0.347 µg·h/mL. Moreover, the Cmax in series [1] (human, plasma, po) worked out at 0.00777 ± 0.0101 µg/mL. In addition, the “AUCinf Central Value Ratio (90%CI)” value with CYP2D6 is recorded as 1.07 (0.95‐1.22). Besides, the “AUCt Central Value Ratio (90%CI)” value with CYP2D6 is listed as 1.10 (0.97‐1.25). Moreover, in the series with CYP2D6, the “Cmax Central Value Ratio (90%CI)” value is recorded as 1.09 (0.98‐1.21).
For the molecule `Cc1ncc2n1-c1ccc(Cl)cc1C(c1ccccc1F)=NC2` [Midazolam, midazolam], in series [1] (Period 1, CYP probes alone), the t1/2 was 4.65 ± 2.51 h. Also, in series [1] (setting [6]), the Tmax is 0.5 (0.5‐1.0) h. Moreover, in series [1] (setting [7]), the CL/F was 68.1 ± 29.2 L/h. In series [1] (setting [8]), the t1/2 is listed as 4.08 ± 2.33 h. In addition, the CL/F in series [1] (setting [10]) came out at 90.2 ± 32.7 L/h. Also, in series [1] (setting [13]), the AUC(0-inf) was found to be 0.0646 ± 0.0309 µg·h/mL and the AUC(0-t) is 0.0632 ± 0.0296 µg·h/mL. Further, the AUC(0-t) in series [1] (setting [12]) was determined as 0.0875 ± 0.0445 µg·h/mL. Also, in series [1] (human, plasma, po), the Cmax came out at 0.0326 ± 0.0141 µg/mL. In the series on CYP3A [2] (setting [14]), the “decrease in AUCinf” value was found to be 26% and the “decrease in Cmax” value was determined as 26%. For the same molecule, in the series with CYP3A [2] (setting [15]), the “AUCinf Central Value Ratio (90%CI)” value is on record as 0.74 (0.68‐0.80), the “AUCt Central Value Ratio (90%CI)” value was 0.74 (0.68‐0.80) and the “Cmax Central Value Ratio (90%CI)” value was 0.74 (0.68‐0.80). In the series with CYP3A [2] (upadacitinib 30 mg once daily), this molecule had a decrease in exposure of 26%.
Regarding `COc1ccc2[nH]c([S+]([O-])Cc3ncc(C)c(OC)c3C)nc2c1` (centres unmarked) [Omeprazole, omeprazole], the CL/F in series [1] (setting [7]) was 26.5 ± 20.5 L/h. Also, in series [1] (setting [9]), the Tmax is 3.0 (2.0‐6.0) h. Further, the CL/F in series [1] (setting [10]) is on record as 34.9 ± 24.7 L/h. In addition, in series [1] (human, plasma, oral), the Tmax turned out to be 3 h. Also, in series [1] (setting [12]), the AUC(0-inf) was 2.89 ± 2.87 µg·h/mL and the area under the curve AUC(0-t) came out at 2.52 ± 2.75 µg·h/mL. For the same molecule, in series [1] (setting [13]), the total exposure AUC(0-inf) amounted to 2.08 ± 1.86 µg·h/mL and the AUC(0-t) was 2 ± 1.82 µg·h/mL. In series [1] (setting [11]), the half-life was 1.14 ± 0.386 h. Further, in the series on CYP2C19, the “AUCinf Central Value Ratio (90%CI)” value was 0.82 (0.72‐0.94), the “AUCt Central Value Ratio (90%CI)” value is 0.87 (0.77‐0.99) and the “Cmax Central Value Ratio (90%CI)” value is listed as 0.87 (0.72‐1.05).
As to `CC(=O)C[C@@H](c1ccccc1)c1c(O)c2ccccc2oc1=O` [S‐warfarin], the Tmax was 2.0 (0.5‐4.0) h in series [1] (setting [6]) and 2.0 (0.5‐3.0) h in series [1] (setting [9]). Besides, the “concentrations at the start of period 2” value in series [1] (carryover after 5-day washout) is on record as < 5 % of S‐warfarin Cmax.
`CC[C@@H]1CN(C(=O)NCC(F)(F)F)C[C@@H]1c1cnc2cnc3[nH]ccc3n12` [Upadacitinib]: the “effect of upadacitinib on CYP3A activity / probe exposure in vivo (in words)” value in the series on CYP3A [2] (upadacitinib 30 mg once daily, midazolam probe) was “limited effect”. The tolerability result in series [3] (CYP probe substrates alone or after multiple doses of upadacitinib 30 mg once daily, healthy subjects) is recorded as “well tolerated”. The “adverse event assessed as possibly related to upadacitinib” value in series [3] (one subject) was “mild oropharyngeal pain”. For the same molecule, in series [4], the “administered dose recovered as unchanged upadacitinib in feces and urine” value is on record as “more than 60%”; the metabolizing enzymes entry was “metabolized by cytochrome P450 (CYP) 3A and, to a lesser extent, by CYP2D6”. Besides, the accumulation in plasma entry in series [4] (multiple once-daily dosing of the extended-release formulation) is on record as “no accumulation”. Further, in the series on CYP3A [5] (concluded from ketoconazole and rifampin interaction), the “sensitivity as CYP3A substrate” value was “not a sensitive substrate for CYP3A”. Besides, in the series with CYP3A [5] (with ketoconazole, a strong CYP3A inhibitor), the “increase in upadacitinib AUC” value is 75%.

The values above are taken from PMC6972567 (Journal of Clinical Pharmacology, 2019).
